The list is not random: actives were taken first. Their share in the collection is about 3.5%.
RGS4 pot – RGS4 potentiators or activators, primary screen, cell-based, HEK293 M3R inducible RGS4, calcium flux. carbachol calcium flux Fluo4; stronger effect = lower value. 0.92% of 310,000 active. AID 463111, 2010. B-score at 10 µM;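 active = B-score of the integrated calcium signal more than 4 SD below the library mean, with starting fluorescence not abnormally high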;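 also: negative B-score means reduced calcium response which marks RGS4 activation or potentiation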
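Assay system: Inducible-RGS4 HEK293 cells carrying M3 receptor | Schedule: Compound preincubation 20 min at room temperature before agonist | Signal: Kinetic calcium fluorescence imaging with Fluo4-AM dye, 2 µM | Read-out basis: B score from integrated fluorescence ratio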
MrgX1 allo act – positive allosteric modulators of MrgX1, primary screen, HEK293 cells, Fluo-4 calcium flux. B-score at 10 µM. FDSS; stronger effect = higher value. AID 588675, 2011. 0.63% of 310,000 active;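 active = plate-corrected calcium response at least 3 library SD above typical, normal starting fluorescence, not activating the receptor alone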;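 also: compound read alongside a low EC10 to EC30 dose of BAM8-22 agonist; peak minus trough fluorescence over baseline measured at the second addition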
Target sequence (Q96LB2 whole entry, looked up): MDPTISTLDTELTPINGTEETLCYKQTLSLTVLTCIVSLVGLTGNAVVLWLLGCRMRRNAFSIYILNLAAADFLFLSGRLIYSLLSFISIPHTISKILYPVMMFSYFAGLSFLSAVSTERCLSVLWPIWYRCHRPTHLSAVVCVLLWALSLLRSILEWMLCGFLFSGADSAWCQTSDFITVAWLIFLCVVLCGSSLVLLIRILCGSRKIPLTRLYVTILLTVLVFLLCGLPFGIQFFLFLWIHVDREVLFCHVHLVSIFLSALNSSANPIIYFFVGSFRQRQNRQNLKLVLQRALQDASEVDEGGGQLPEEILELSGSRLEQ
RGS4 inh – RGS4 inhibitors, primary screen, cell-based, HEK293 M3R inducible RGS4, calcium flux; Regulator of G-protein signaling 4 (Homo sapiens), P49798; Fluo-4 calcium flux; stronger effect = higher value; triggered by carbachol at its EC20; B-score at 10 µM; 0.45% of 310,000 active; AID 463165, 2010;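 active = B-score, a plate-corrected calcium signal, over three deviations above library mean, with baseline fluorescence within five deviations of library mean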;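 also: RGS4 expression induced by doxycycline in cells with stable M3 receptor; B-score is computed from the integrated fluorescence ratio over baseline after carbachol; higher B-score means a larger calcium signal and so more RGS4 inhibition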
Target sequence (P49798 whole entry, looked up): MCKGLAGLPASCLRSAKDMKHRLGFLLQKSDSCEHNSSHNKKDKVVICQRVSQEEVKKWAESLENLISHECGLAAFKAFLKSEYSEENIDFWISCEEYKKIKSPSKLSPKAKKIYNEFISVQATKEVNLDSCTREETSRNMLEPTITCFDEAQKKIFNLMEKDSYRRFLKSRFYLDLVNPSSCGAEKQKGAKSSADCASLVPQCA
MrgX1 agonist – agonists of human MrgX1 receptor, primary screen, HEK293 cells, Fluo-4 calcium flux | Mas-related G-protein coupled receptor member X1 (Homo sapiens), Q96LB2 | 0.44% of 310,000 active | Fluo-4 calcium fluorescence, agonist mode; stronger effect = higher value | B-score at 10 µM;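 active = calcium response B-score plate-corrected fluorescence ratio at least 3 library SD, with starting fluorescence B-score inside 5 SD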
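System – MrgX1-expressing HEK293 cells · Incubation – cells plated overnight, dye loaded 0.5 h 37 °C, 0.5 h room temperature · Technique – kinetic Fluo-4 NW fluorescence of intracellular calcium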
MrgX1 antag – antagonists of human MrgX1 receptor, primary screen, HEK293 cells, Fluo-4 calcium flux | B-score at 10 µM | AID 588676, 2011 | 1.3% of 310,000 active | BAM8-22 antagonism; stronger effect = lower value | Mas-related G-protein coupled receptor member X1 (Homo sapiens), Q96LB2;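 active = calcium-response B-score plate-corrected more than 3 library SD below zero, starting fluorescence within 5 deviations, no agonist response on first addition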;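 also: peak minus trough fluorescence over baseline after final BAM8-22 challenge near maximal dose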
RGS4 block valid – enhanced carbachol calcium response, M3R/RGS4 cells, RGS4 inhibitor project, cell-based, validation screen, HEK293 M3R/RGS4, calcium flux. shares compounds with RGS4 inh. carbachol calcium Fluo-4 fluorescence; carbachol added at its EC20; 0 = buffer wells, 100 = carbachol control. calcium response, % at 10 µM. 65% of 1,700 active. AID 492999, 2010;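 active = duplicate-averaged calcium response above the buffer-only control mean plus 5 SD of those controls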;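 also: integrated fluorescence ratio F max minus min over baseline F0; higher response in RGS4-induced cells means RGS4 inhibition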
M3R Ca ctr – carbachol calcium response in non-induced M3R cells, confirmation, counter-screen for RGS4 inhibitor project, cell-based, HEK293 M3R | shares compounds with RGS4 inh | carbachol calcium Fluo-4; submaximal (EC20) carbachol stimulus; buffer wells 0%, carbachol control wells 100% | activity (percent), % at 10 µM | 20% of 1,900 active | AID 493000, 2010; call rule not given here;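 also: RGS4 induction absent so cells express M3R without RGS4; higher means more calcium signal and flags a non-specific hit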
RGS4 inh ctr2 – second RGS4 inhibitor counter-screen in uninduced cells lacking carbachol; shares compounds with RGS4 inh; HEK293 M3R/RGS4 non-induced, Fluo-4 calcium, no carbachol; normalised: buffer wells 0%, carbachol wells 100%; calcium response (agonist-mode artifact), % at 10 µM; 22% of 1,900 active;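 active = duplicate-averaged calcium rise in uninduced cells above buffer wells' mean plus 5 SD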
Starred values were filed as active, the others as inactive; i = inactive; . = not tested or not shown.

SMILES	RGS4 pot	MrgX1 allo act	RGS4 inh	MrgX1 agonist	MrgX1 antag	RGS4 block valid	M3R Ca ctr	RGS4 inh ctr2
O=C(/C=C/c1ccccc1)Nc1cccnc1	i	i	i	i	i	.	.	.
O=C(OCC(=O)N1CCN(c2ccccc2)CC1)c1ccc(O)cc1O	i	i	i	i	i	.	.	.
O=C(Cn1c(NCCO)nc2ccccc21)NCCc1ccccc1	i	i	i	i	i	.	.	.
O=c1c(O)c(-c2ccc(O)c(O)c2)oc2cc(O)cc(O)c12	i	8.8*	5*	i	i	34%*	40%*	i
CCOc1cccc(-c2c(C(=O)N/N=C/c3ccco3)nnn2-c2nonc2N)c1	i	i	i	i	i	i	i	i
COC(=O)C1=C(CS(=O)(=O)c2ccc(Cl)cc2)NC(=O)NC1c1ccc(O)c(OC)c1 (stereo not given)	i	i	i	i	i	i	i	i
COc1ccc(C(C[N+](=O)[O-])c2c(-c3ccccc3)cc3ccccn23)c(OC)c1 (stereo not given)	i	i	i	54*	i	i	i	20%*
CCCOc1ccc(NC(=O)c2c(-c3ccccc3)noc2C)cc1	i	i	i	i	i	.	.	.
Cc1cc(C(=O)Nc2nc3ccc(Cl)cc3s2)nn1C	i	i	5*	i	i	10%*	i	i
CSc1nsc(SCC(=O)Nc2cccc(C(=O)O)c2)n1	i	i	i	i	i	.	.	.
CCC(Sc1ncccc1Nc1ccccn1)C(=O)O (stereo not given)	i	i	i	i	i	.	.	.
O=C(CSc1nnc(NC(=O)C2CC2)s1)NCc1ccccc1	i	i	i	i	i	.	.	.
O=C1NN(c2ccccc2)C(=O)/C1=C\c1cccc(OC(=O)c2cccs2)c1	i	i	20*	27*	i	70%*	i	i
C/C(=N\NC(=O)c1c(Cl)cnn1C)c1ccc(NC(=O)c2ccncc2)cc1	i	i	9.6*	i	i	i	i	i
CSc1ccc(S(=O)(=O)Nc2ccc(NC(C)=O)cc2)cc1	i	i	i	i	i	.	.	.
COc1ccc(NCc2nnc(SCc3ccc(Cl)cc3)n2-c2ccccc2)cc1	i	i	8*	i	i	62%*	40%*	38%*
COc1cccc(CNc2ncnc3cc(OC)c(OC)cc23)c1	i	i	i	i	i	.	.	.
CCCC(=O)Nc1c(-c2cccc(C)c2)c(=O)c2ccccc2n1C	i	i	i	i	i	.	.	.
O=C(Cc1ccccc1)NC(NC(=O)Cc1ccccc1)c1cccc([N+](=O)[O-])c1	i	i	i	i	i	.	.	.
CC1CCCC(NC(=O)C2N(CCCN3CCCC3)C(=O)C3C(C(=O)Nc4cccc(Cl)c4)C4C=CC32O4)C1C (stereo not given)	i	i	i	i	i	.	.	.
COc1ccc(C(C(=O)NC(C)(C)C)N(C(=O)CCC(=O)Nc2cc(C)on2)c2cccc(C)c2C)cc1 (stereo not given)	i	i	i	i	i	.	.	.
O=C(NCCc1ccccc1)C1CCC(CNS(=O)(=O)c2cccc3cccnc23)CC1 (stereo not given)	i	i	i	i	i	.	.	.
CCCCCN(C(=O)CCC(=O)OCC(=O)N(C)Cc1ccc(C)cc1)c1c(N)n(CCCC)c(=O)[nH]c1=O	i	i	i	i	i	.	.	.
O=C(CN(Cc1ccc(F)cc1)C(=O)CCC(=O)Nc1ccccn1)NCCc1ccccc1	i	i	i	i	i	.	.	.
CC(=O)Nc1ccc(/C=C2\Sc3ccccc3C2=O)cc1	i	i	i	i	i	.	.	.
SMILES	RGS4 pot	MrgX1 allo act	RGS4 inh	MrgX1 agonist	MrgX1 antag	RGS4 block valid	M3R Ca ctr	RGS4 inh ctr2
Cc1[nH]c2ccccc2c1C(=O)CSc1ccc(Cl)cc1	i	i	i	i	i	.	.	.
CCOc1ccc(NC(=O)C2CC(=O)N(c3ccccc3F)C2)cc1 (stereo not given)	i	i	i	i	i	.	.	.
CCOC(=O)CSC1=NC(=O)/C(=C\c2ccc(OC(C)=O)cc2)S1	i	i	18*	i	i	38%*	i	9.0%*
COc1ccc(CNC(=O)COc2cc(=O)n(C)c3ccccc23)cc1	i	i	i	i	i	.	.	.
CC(C)NS(=O)(=O)c1ccc(OCC(=O)N2CCc3ccccc3C2)cc1	i	i	i	i	i	.	.	.
COCCCn1c(SCC(=O)N2CC(=O)Nc3ccccc32)nnc1-c1ccoc1C	i	i	i	i	i	.	.	.
COc1cc(/C=C2\C(=N)N3N=C(S(C)(=O)=O)SC3=NC2=O)ccc1OCCOc1ccccc1C	i	i	i	i	i	.	.	.
COc1ccc(Nc2cc(Cl)nc(N)n2)cc1OC	i	i	6.1*	i	i	6.0%*	i	i
O=S(=O)(C/C(=C/CO)S(=O)(=O)c1ccccc1)c1ccccc1	i	i	10*	34*	i	38%*	36%*	16%*
Cc1ccc(/C=C(\NC(=O)c2ccc(C)cc2)c2nc(=S)[nH][nH]2)cc1	i	i	11*	i	i	35%*	44%*	i
O=[N+]([O-])c1cccc(CSC2=NCCN2S(=O)(=O)c2ccccc2)c1	i	i	i	i	i	.	.	.
CCC(C)c1ccccc1NC(=O)C(C)OC(=O)c1ccco1 (stereo not given)	i	i	i	i	i	.	.	.
Cc1ccc(CCNC(=O)Cn2ccc3cc(S(=O)(=O)N4CCCC4)ccc32)cc1	i	i	i	i	i	.	.	.
CCOc1ncccc1C(=O)Nc1c(C)n(C)n(-c2ccccc2)c1=O	i	i	i	i	i	.	.	.
Cc1ccc(NC(=O)CN2CCC(NC(=O)c3ccccc3F)CC2)cc1C	i	i	i	i	i	.	.	.
CCOC(=O)N1CCN(S(=O)(=O)c2c[nH]c(C(=O)OC)c2)CC1	i	i	i	i	i	.	.	.
